Only some compounds are listed: those with a hit (about 2.3% of all), similar ones and a draw of the others.
TRPC4 block: inhibitors of mouse TRPC4 channel. actives 0.39% (n = 300,000). B-score at 10 µM. AID 2247. HEK293 TRPC4beta/mu-opioid, DAMGO-evoked Fluo4 calcium flux; active compounds read low. Q9QUQ5;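 active = B-score over 3 SD under the library average, no early fluorescence shift, positive overall ratio signal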
Target sequence (Q9QUQ5 whole entry, looked up): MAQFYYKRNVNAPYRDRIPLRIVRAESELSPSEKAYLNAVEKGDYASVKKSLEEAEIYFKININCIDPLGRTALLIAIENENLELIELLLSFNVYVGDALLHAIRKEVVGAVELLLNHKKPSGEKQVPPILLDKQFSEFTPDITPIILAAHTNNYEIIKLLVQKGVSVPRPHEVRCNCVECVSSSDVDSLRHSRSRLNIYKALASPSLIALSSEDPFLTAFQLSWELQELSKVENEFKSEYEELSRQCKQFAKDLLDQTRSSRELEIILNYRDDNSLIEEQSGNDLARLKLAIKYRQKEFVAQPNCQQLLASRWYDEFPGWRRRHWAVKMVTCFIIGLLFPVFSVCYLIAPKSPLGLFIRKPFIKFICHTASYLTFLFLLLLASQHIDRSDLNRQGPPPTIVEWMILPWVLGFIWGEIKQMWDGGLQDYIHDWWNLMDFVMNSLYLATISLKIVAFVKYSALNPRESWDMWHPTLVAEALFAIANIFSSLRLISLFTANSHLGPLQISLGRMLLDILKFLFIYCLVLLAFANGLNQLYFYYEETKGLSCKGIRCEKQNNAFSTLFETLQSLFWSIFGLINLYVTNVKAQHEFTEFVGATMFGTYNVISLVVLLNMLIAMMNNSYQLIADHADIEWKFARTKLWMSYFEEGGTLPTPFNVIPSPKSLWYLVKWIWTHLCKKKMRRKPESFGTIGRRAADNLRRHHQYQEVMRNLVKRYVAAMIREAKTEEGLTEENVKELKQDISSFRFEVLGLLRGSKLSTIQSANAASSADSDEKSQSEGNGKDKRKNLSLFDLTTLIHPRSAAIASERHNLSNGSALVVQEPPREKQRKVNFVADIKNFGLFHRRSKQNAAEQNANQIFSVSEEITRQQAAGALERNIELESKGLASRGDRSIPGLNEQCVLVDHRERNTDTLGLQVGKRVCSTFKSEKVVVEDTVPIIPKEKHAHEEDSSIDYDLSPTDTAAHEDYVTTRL
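Assay system: HEK293 cells with stable TRPC4beta plus mu-opioid receptor expression; Probe or stimulus: DAMGO in two steps, submaximal then maximal; Dosing: single-point compound dosing; Measured by: Fluo4 calcium-dye fluorescence, kinetic read; Read-out basis: B score from integrated Fluo4 fluorescence ratio.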
TRPC4 act: opens the mouse TRPC4 cation channel. Q9QUQ5. HEK293 TRPC4beta/mu-opioid, Fluo4 calcium fluorescence; active compounds read high. B-score at 10 µM. actives 0.49% (n = 310,000). AID 2237;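 active = B-score above 5 SD of library B-scores, and initial fluorescence ratio not above library mean plus 5 SD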;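 note: positive B-score marks a calcium rise read as TRPC4 activation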
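Assay system: HEK293 cells stably co-expressing mouse TRPC4beta and mu-opioid receptor / Timing: Fluo4 dye loading 45 min at room temperature, 110 s recording / Signal: Fluo4 calcium-sensitive dye fluorescence, kinetic, 1 Hz baseline / Read-out: integrated baseline-normalised fluorescence ratio, converted to per-well B score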
TRPC4 PAM: TRPC4 (mouse) allosteric potentiation; HEK293 TRPC4beta/mu-opioid, DAMGO EC20, Fluo-4 Ca2+ flux; active compounds read high; B-score at 10 µM; actives 0.42% (n = 310,000); AID 2227;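 active = B-score of calcium response area above 5 SD of library B-scores, with initial fluorescence ratio within 5 SD of library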;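 note: B-score of integrated fluorescence ratio over time as area under calcium response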
TRPC6 act: activators of mouse TRPC6 channel | HEK293-TRPC6 membrane potential dye fluorescence; active compounds read high | actives 0.13% (n = 310,000) | Q61143 | B-score at 10 µM | AID 2550;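 active = B-score of the integrated fluorescence ratio above library mean plus 3 SD, and starting fluorescence ratio within library mean plus 5 SD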;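 note: higher score means more depolarization so channel activation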
TRPC6 inh: blocks the mouse TRPC6 cation channel. Q61143. actives 1.1% (n = 310,000). HEK293-TRPC6, membrane potential dye, ACh-evoked depolarization; active compounds read low. B-score at 10 µM;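 active = B-score under library mean minus 3 SD, initial fluorescence not abnormally high, positive integrated signal ratio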;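 note: B-score derived from integrated fluorescence ratio over the kinetic read; more negative B-score means stronger inhibition of depolarization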
* hit, by the source's call; i = inactive.

SMILES | TRPC4 block | TRPC4 act | TRPC4 PAM | TRPC6 act | TRPC6 inh
CCOc1ccc(-n2c(-c3ccoc3)nc3ccccc3c2=O)cc1 | i | i | i | i | i
COc1cccc(CN2CCNCC2)c1OC | i | i | i | i | i
CCOc1c(Cl)cc(CNC(C)C(O)c2ccccc2)cc1OC (centres undefined) | -6* | i | i | i | i
COc1ccc(-n2nc(C(=O)NCC(=O)N3CCC4(CC3)OCCO4)c3ccccc3c2=O)c(OC)c1 | i | i | i | i | i
N=c1sccn1Cc1ccccc1F | i | i | i | i | i
O=[N+]([O-])c1ccc(C[n+]2c(-c3ccccc3)cc(-c3ccccc3)cc2-c2ccccc2)cc1 | i | i | i | i | i
COCc1ccc(CN2CCCC(C(=O)c3sccc3C)C2)o1 (centres undefined) | i | i | i | i | i
Fc1ccc(C2NCCc3[nH]cnc32)cc1 (centres undefined) | i | 60* | i | i | i
Cc1ccsc1C(=O)C1CCCN(Cc2ccccc2O)C1 (centres undefined) | -6* | i | i | i | i
Cc1ccc(C)c(NC(=S)NCCc2cnc[nH]2)c1 | i | 142* | i | i | i
CCOc1ccc(-c2c(C)n(-c3ccc(OCC)cc3)c3[n+]2CCCCC3)cc1 | i | i | i | 13.3* | -9.44*
CCn1ccnc1CN1CCCC(C(=O)c2cc(Cl)ccc2OC)C1 (centres undefined) | i | i | i | i | i
Cc1cc(OCC(=O)NCc2ccc(S(N)(=O)=O)cc2)c2c3c(c(=O)oc2c1)CCC3 | i | i | i | i | i
CCCCc1ncc(CN2CCCC(C(=O)c3ccc(SC)cc3)C2)[nH]1 (centres undefined) | -6* | i | i | i | i
Clc1ccc2c(c1)C(c1ccccc1Cl)=NCc1nnc(N3CCN(CCSc4ccccc4)CC3)n1-2 | i | i | i | i | i
CN(CCOc1ccc(C=C2C(=O)NC(=O)NC2=O)cc1)c1ccccn1 | -6* | 46* | i | i | i
COc1ccc2c(C)c(CCC(=O)N3C[C@H]4C[C@@H](C3)c3cccc(=O)n3C4)c(=O)oc2c1 | i | i | i | i | i
COc1ccc(CCC(=O)NCCc2cnc[nH]2)cc1 | i | i | i | i | i
COc1ccc(OCCOc2cccc(C=C3C(=O)NC(=O)NC3=O)c2)cc1 | i | i | i | i | i
CCCC[n+]1cc(=N)o[n-]1 | i | i | i | i | i
COc1ccc2c(c1O)C13CCN(C)C(C2)C1CCC(=O)C3 (centres undefined) | i | 93* | i | i | i
COc1ccc(O)c(CN2CCCC(C(=O)c3sccc3C)C2)c1 (centres undefined) | -7* | i | i | i | i
CN[C@H]1C[C@H]2O[C@@](C)([C@H]1OC)n1c3ccccc3c3c4c(c5c6ccccc6n2c5c31)C(=O)NC4 | i | i | 27* | i | -5.76*
CCNC(=O)C1OC(n2cnc3c(N)ncnc32)C(O)C1O (centres undefined) | i | 53* | i | i | i
O=C(COc1ccc2ccc(=O)oc2c1)N1CCC(C(=O)O)(c2ccccc2)CC1 | i | i | i | i | i
SMILES | TRPC4 block | TRPC4 act | TRPC4 PAM | TRPC6 act | TRPC6 inh
COc1cc(OC)c(OC)cc1CNC(C)C(O)c1ccccc1 (centres undefined) | i | i | i | i | i
O=C(Nc1ccccc1Cl)OC1CN2CCC1CC2 (centres undefined) | i | i | 25* | i | i
C[N+]1(C)[C@@H]2CC[C@H]1CC(OC(=O)C(CO)c1ccccc1)C2 (some centres undefined) | i | i | i | i | -7.06*
C[C@@H](N)Cc1cnc[nH]1 | i | 197* | i | i | i
Clc1cccc(C2NCCc3[nH]cnc32)c1 (centres undefined) | i | 50* | i | i | i
C(CCc1nn[nH]n1)CCc1nn[nH]n1 | i | i | i | i | i
Clc1ccc2c(c1)C(c1ccccc1Cl)=NCc1nnc(N3CCN(CCOc4ccccc4)CC3)n1-2 | i | i | 29* | i | i
O=C1CN(O)C(c2ccccc2Cl)=c2cc(Br)ccc2=N1 | i | i | i | i | i
O=C(Nc1ccccc1F)OC1CN2CCC1CC2 (centres undefined) | i | i | i | i | i
CN1C(C(=O)N2CCC3(CC2)OCCO3)=CC(c2ccc(F)cc2)=NS1(=O)=O | i | i | i | i | i
Brc1ccc(CN2CCNCC2)s1 | i | i | 14* | i | i
Cc1ccccc1C(O)(Cc1ccccc1)C1CN2CCC1CC2 (centres undefined) | i | 87* | i | i | i
CN1CCN(Cc2nc3ccccc3n2C)CC1 | i | i | 11* | i | i
O=C(O)Cc1cnc[nH]1 | i | i | i | i | i
Cc1ccc(-c2cc(-c3ccc(C)cc3)[n+](-c3ccc(C(=O)[O-])cc3)c(-c3ccc(C)cc3)c2)cc1 | i | 60* | i | i | i
CCc1ccc(CN2CCCC(C(=O)c3sccc3C)C2)o1 (centres undefined) | -8* | i | i | i | i
CCN1C[C@]2(C)CC[C@H](OC)[C@]34C2[C@H](OC(C)=O)[C@@]2(OCO[C@@]25C[C@H](OC)[C@H]2C[C@]3(O)C5[C@H]2OC)[C@@H]14 | i | i | i | i | i
Cc1cc(-c2ccccc2)cc(C)[n+]1Cc1ccccc1 | i | 106* | i | i | i
O=[N+]([O-])c1ccc(N2CCNCC2)cc1NCC1CCCO1 (centres undefined) | i | i | i | i | i
CCOP(=O)(Cc1cc(C(C)=O)c(C)o1)OCC | i | i | i | i | i
CC(C)Oc1cc(-n2c(=S)[nH]c3ccccc3c2=O)c(Cl)cc1Cl | i | i | 12* | i | i
Cc1ccc(N=C(/N=C(\N)N[N+](=O)[O-])Nc2ccc(C)cc2)cc1 | i | i | i | i | i
O=[N+]([O-])c1ccc(N2CCNCC2)cc1NC1CC1 | i | 117* | i | i | i
Cc1c(C(=O)C(=O)N2CCC3(CC2)OCCO3)c2ccccc2n1C | i | i | i | i | i
Fc1cccc(C2NCc3ccccc3-n3cccc32)c1 (centres undefined) | i | i | i | i | i
